Assays:
Assay type in all cases: functional
Mus musculus [1] = test: Anticonvulsant activity was measured by subcutaneous pentylenetetrazole test on mice at 0.50 hr at the dose of 50 mg/kg; number of animals protected/number of animals tested 0/4
Mus musculus [2] = test: Anticonvulsant activity was measured by subcutaneous pentylenetetrazole test on mice at 4 h at the dose of 300 mg/kg; number of animals protected/number of animals tested, 0/1
Mus musculus [3] = test: Anticonvulsant activity was measured by rotarod toxicity test on mice at 4 hr at the dose of 50 mg/kg; number of animals protected/number of animals tested 0/4
Mus musculus [4] = test: Anticonvulsant activity was measured by rotarod toxicity test on mice at 4 hr at the dose of 300 mg/kg; number of animals protected/number of animals tested, 2/2
Mus musculus [5] = test: Anticonvulsant activity was measured by rotarod toxicity test on mice at 4 hr at the dose of 100 mg/kg; number of animals protected/number of animals tested 0/4
Mus musculus [6] = test: Anticonvulsant activity was measured by maximal electroshock test on mice at 1 hr at the dose of 50 mg/kg; number of animals protected/number of animals tested 1/4
Mus musculus [7] = test: Anticonvulsant activity was measured by maximal electroshock test on mice at 4 hr at the dose of 300 mg/kg; number of animals protected/number of animals tested, 0/1
Mus musculus [8] = test: Anticonvulsant activity was measured by maximal electroshock test on mice at 4 hr at the dose of 50 mg/kg; number of animals protected/number of animals tested 0/4
Mus musculus [9] = test: Anticonvulsant activity was measured by rotarod toxicity test on mice at 30 min at the dose of 300 mg/kg; number of animals protected/number of animals tested, 4/4
Mus musculus [10] = test: Anticonvulsant activity was measured by maximal electroshock test on mice at 30 min at the dose of 300 mg/kg; number of animals protected/number of animals tested, 1/1
Mus musculus [11] = test: Anticonvulsant activity was measured by rotarod toxicity teston mice at 0.50 hr at the dose of 50 mg/kg; number of animals protected/number of animals tested 0/4
Mus musculus [12] = test: Anticonvulsant activity was measured by subcutaneous pentylenetetrazole test on mice at 30 min at the dose of 100 mg/kg; number of animals protected/number of animals tested, 0/1
Mus musculus [13] = test: Anticonvulsant activity was measured by maximal electroshock test on mice at 30 min at the dose of 100 mg/kg; number of animals protected/number of animals tested, 2/3
Mus musculus [14] = test: Anticonvulsant activity was measured by rotarod toxicity test on mice at 2 hr at the dose of 50 mg/kg;number of animals protected/number of animals tested 0/4
Mus musculus [15] = test: Anticonvulsant activity was measured by maximal electroshock test on mice at 0.50 hr at the dose of 50 mg/kg; number of animals protected/number of animals tested 0/4
Mus musculus [16] = test: Anticonvulsant activity was measured by maximal electroshock test on mice at 2 hr at the dose of 50 mg/kg; number of animals protected/number of animals tested 0/4
Mus musculus [17] = test: Anticonvulsant activity was measured by subcutaneous pentylenetetrazole test on mice at 30 min at the dose of 300 mg/kg; number of animals protected/number of animals tested, 1/1
Mus musculus [18] = test: Anticonvulsant activity was measured by rotarod toxicity test on mice at 30 min at the dose of 100 mg/kg; number of animals protected/number of animals tested, 0/8
Mus musculus [19] = test: Anticonvulsant activity was measured by rotarod toxicity test on mice at 1 hr at the dose of 50 mg/kg; number of animals protected/number of animals tested 0/4
Mus musculus [20] = test: Anticonvulsant activity was measured by maximal electroshock test on mice at 4 hr at the dose of 100 mg/kg; number of animals protected/number of animals tested, 0/3
Mus musculus [21] = test: Anticonvulsant activity was measured by rotarod toxicity teston mice at 0.25 hr at the dose of 50 mg/kg; number of animals protected/number of animals tested 0/4
Mus musculus [22] = test: Anticonvulsant activity was measured by maximal electroshock test on mice at 0.25 hr at the dose of 50 mg/kg; number of animals protected/number of animals tested 0/4
Mus musculus [23] = test: Anticonvulsant activity was measured by subcutaneous pentylenetetrazole test on mice at 4 hr at the dose of 100 mg/kg; number of animals protected/number of animals tested, 0/3
Mus musculus [24] = test: Anticonvulsant activity was measured by rotarod toxicity teston mice at 0.25 hr at the dose of 50 mg/kg; number of animals protected/number of animals tested, 0/4
Mus musculus [25] = test: Anticonvulsant activity was measured by rotarod toxicity teston mice at 0.50 hr at the dose of 50 mg/kg; number of animals protected/number of animals tested, 0/4
Mus musculus [26] = test: Anticonvulsant activity was measured by maximal electroshock test on mice at 0.50 hr at the dose of 50 mg/kg; number of animals protected/number of animals tested, 0/4
Mus musculus [27] = test: Anticonvulsant activity was measured by rotarod toxicity test on mice at 30 min at the dose of 300 mg/kg; number of animals protected/number of animals tested, 0/4
Mus musculus [28] = test: Anticonvulsant activity was measured by maximal electroshock test on mice at 2 hr at the dose of 50 mg/kg; number of animals protected/number of animals tested, 2/4
Mus musculus [29] = test: Anticonvulsant activity was measured by maximal electroshock test on mice at 4 hr at the dose of 50 mg/kg; number of animals protected/number of animals tested, 0/4
Mus musculus [30] = test: Anticonvulsant activity was measured by rotarod toxicity test on mice at 2 hr at the dose of 50 mg/kg; number of animals protected/number of animals tested, 0/4
Mus musculus [31] = test: Anticonvulsant activity was measured by subcutaneous pentylenetetrazole test on mice at 30 min at the dose of 300 mg/kg; number of animals protected/number of animals tested, 5/5
Mus musculus [32] = test: Anticonvulsant activity was measured by rotarod toxicity test on mice at 4 hr at the dose of 100 mg/kg; number of animals protected/number of animals tested, 0/4
Mus musculus [33] = test: Anticonvulsant activity was measured by subcutaneous pentylenetetrazole test on mice at 30 min at the dose of 100 mg/kg; number of animals protected/number of animals tested, 2/5
Mus musculus [34] = test: Anticonvulsant activity was measured by rotarod toxicity test on mice at 4 h at the dose of 300 mg/kg; number of animals protected/number of animals tested, 0/2
Mus musculus [35] = test: Anticonvulsant activity was measured by subcutaneous pentylenetetrazole test on mice at 4 hr at the dose of 100 mg/kg; number of animals protected/number of animals tested, 0/1
Mus musculus [36] = test: Anticonvulsant activity was measured by rotarod toxicity test on mice at 4 hr at the dose of 50 mg/kg; number of animals protected/number of animals tested, number of animals protected/number of animals tested, 0/4
Mus musculus [37] = test: Anticonvulsant activity was measured by maximal electroshock test on mice at 0.25 hr at the dose of 50 mg/kg; number of animals protected/number of animals tested, 0/4
Mus musculus [38] = test: Anticonvulsant activity was measured by maximal electroshock test on mice at 30 min at the dose of 100 mg/kg; number of animals protected/number of animals tested, 1/3
Mus musculus [39] = test: Anticonvulsant activity was measured by maximal electroshock test on mice at 30 min at the dose of 300 mg/kg; number of animals protected/number of animals tested 1/1
Mus musculus [40] = species on record: Mus musculus; test: Protective index (TD50/ED50) value in MES test in mice
Mus musculus [41] = test: Elevation of threshold for electroshock induced seizures in mice was measured by ip administration after 0.5 hr at the dose of 150 mg/kg; No. of mice protected/no tested 3/12; conditions: route intraperitoneal
Mus musculus [42] = species on record: Mus musculus; test: Protective index (TD50/ED50) value in scMET test in mice
In short: (§1)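 Phase II quantification in mice after ip dosing. ED50 (scMet or MES) measured at the time of peak effect. TD50 (rotorod neurologic deficit) measured at the time of peak neurologic deficit. Medians and 95% confidence limits by the Litchfield-Wilcoxon method. Protective index = TD50/ED50. Time of peak effect determined in the MES or scMet test.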

Mus musculus [43] = test: Anticonvulsant activity was measured by rotarod toxicity teston mice at 0.25 hr at the dose of 100 mg/kg; number of animals protected/number of animals tested 0/2
Mus musculus [44] = test: Time of peak effect of activity of compound was measured by both MES and sc Met test in mice; in short: as §1
Mus musculus [45] = test: Anticonvulsant activity was measured by rotarod toxicity test on mice at 30 min at the dose of 300 mg/kg; number of animals protected/number of animals tested 1/4
Mus musculus [46] = test: Effective dose was measured in mouse by maximal electroshock method by ip administration.; in short: as §1
Mus musculus [47] = species on record: Mus musculus; test: ED50 value of compound was expressed as dose protecting 50% of mice from tonic hind limb extension; conditions: Hindlimb
In short: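 Maximal electroshock test in male CF1 mice (23-34 g). Compound given as a 0.5% methylcellulose suspension ip or po, with testing at 0.5 h after several doses. Endpoint is protection from tonic hind limb extension.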

Mus musculus [48] = test: Effective dose was measured in mouse by subcutaneous pentylenetetrazole method by ip administration.; in short: as §1
Mus musculus [49] = test: Anticonvulsant activity was measured by rotarod toxicity test on mice at 4 h at the dose of 300 mg/kg; number of animals protected/number of animals tested 0/2
Mus musculus [50] = test: Anticonvulsant activity was measured by subcutaneous pentylenetetrazole test on mice at 30 min at the dose of 300 mg/kg; number of animals protected/number of animals tested 1/1
Mus musculus [51] = test: Elevation of threshold for electroshock induced seizures in mice was measured by ip administration after 0.5 hr at the dose of 250 mg/kg; No. of mice protected/no tested 5/8; conditions: route intraperitoneal
Mus musculus [52] = test: Time of peak effect of toxicity of compound was measured by both MES and sc Met test in mice; in short: as §1
Mus musculus [53] = test: Elevation of threshold for electroshock induced seizures in mice was measured by ip administration after 0.5 hr at the dose of 200 mg/kg; No. of mice protected/no tested 5/12; conditions: route intraperitoneal
Mus musculus [54] = test: Anticonvulsant activity was measured by rotarod toxicity test on mice at 1 hr at the dose of 100 mg/kg; number of animals protected/number of animals tested 0/2
Mus musculus [55] = test: Elevation of threshold for electroshock induced seizures in mice was measured by ip administration after 0.5 hr at the dose of 100 mg/kg; No. of mice protected/no tested 1/12; conditions: route intraperitoneal
Mus musculus [56] = test: Anticonvulsant activity was measured by subcutaneous pentylenetetrazole test on mice at 4 hr at the dose of 300 mg/kg; number of animals protected/number of animals tested 1/1
Mus musculus [57] = test: Anticonvulsant activity was measured by maximal electroshock test on mice at 4 h at the dose of 300 mg/kg; number of animals protected/number of animals tested 1/1
Mus musculus [58] = test: Anticonvulsant activity was measured by maximal electroshock test on mice at 0.25 hr at the dose of 100 mg/kg; number of animals protected/number of animals tested 0/2

## O=C1CC2(CCCC2)C(=O)N1OCc1cccc(Cl)c1
Mus musculus [1]
  Ratio: 0
Mus musculus [2]
  Ratio: 0
Mus musculus [3]
  Ratio: 0
Mus musculus [4]
  Ratio: 2
Mus musculus [5]
  Ratio: 0
Mus musculus [6]
  Ratio: 1
Mus musculus [7]
  Ratio: 0
Mus musculus [8]
  Ratio: 0
Mus musculus [9]
  Ratio: 4
Mus musculus [10]
  Ratio: 1
Mus musculus [11]
  Ratio: 0
Mus musculus [12]
  Ratio: 0
Mus musculus [13]
  Ratio: 2
Mus musculus [14]
  Ratio: 0
Mus musculus [15]
  Ratio: 0
Mus musculus [16]
  Ratio: 0
Mus musculus [17]
  Ratio: 1
Mus musculus [18]
  Ratio: 0
Mus musculus [19]
  Ratio: 0
Mus musculus [20]
  Ratio: 0
Mus musculus [21]
  Ratio: 0
Mus musculus [22]
  Ratio: 0
Mus musculus [23]
  Ratio: 0

## O=C1CC2(CCCC2)C(=O)N1OCc1ccccc1C(F)(F)F
Mus musculus [24]
  Ratio: 0
Mus musculus [2]
  Ratio: 0
Mus musculus [25]
  Ratio: 0
Mus musculus [7]
  Ratio: 0
Mus musculus [26]
  Ratio: 0
Mus musculus [27]
  Ratio: 0
Mus musculus [28]
  Ratio: 2
Mus musculus [29]
  Ratio: 0
Mus musculus [30]
  Ratio: 0
Mus musculus [31]
  Ratio: 5
Mus musculus [32]
  Ratio: 0
Mus musculus [10]
  Ratio: 1
Mus musculus [33]
  Ratio: 2
Mus musculus [34]
  Ratio: 0
Mus musculus [35]
  Ratio: 0
Mus musculus [36]
  Ratio: 0
Mus musculus [18]
  Ratio: 0
Mus musculus [37]
  Ratio: 0
Mus musculus [20]
  Ratio: 0
Mus musculus [38]
  Ratio: 1

## O=C1CC2(CCCC2)C(=O)N1OCc1ccc(Cl)cc1Cl
Mus musculus [39]
  Ratio: 1
Mus musculus [40]
  PI: 1.5
Mus musculus [41]
  Protection: 25%
Mus musculus [42]
  PI: 1.9
Mus musculus [43]
  Ratio: 0
Mus musculus [44]
  TPE: 1
Mus musculus [45]
  Ratio: 1
Mus musculus [46]
  ED50: 241 mg/kg
Mus musculus [47]
  ED50: 216 mg/kg
Mus musculus [48]
  ED50: 190 mg/kg
Mus musculus [49]
  Ratio: 0
Mus musculus [50]
  Ratio: 1
Mus musculus [51]
  Protection: 62.5%
Mus musculus [52]
  TPE: 0.5
Mus musculus [53]
  Protection: 41.7%
Mus musculus [54]
  Ratio: 0
Mus musculus [55]
  Protection: 8.33%
Mus musculus [56]
  Ratio: 1
Mus musculus [57]
  Ratio: 1
Mus musculus [58]
  Ratio: 0
